{
  "source": "ChEMBL document CHEMBL3124865",
  "about": "“Sulfur rich 2-mercaptobenzothiazole and 1,2,3-triazole conjugates as novel antitubercular agents” (2014)",
  "data": [
    {"tested_on": "Mycobacterium tuberculosis", "experiment": "Bactericidal activity against Mycobacterium tuberculosis H37Rv after 20 days", "format": "functional", "details": "480 h", "how_it_was_run": "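After the microdilution MIC run, 0.02 mL of H37Rv suspension from wells at MIC and higher concentrations was plated on 7H10 agar (7H11 also named). Viable counts were taken after 20 days at 37 °C. MBC is the lowest concentration that cut viable counts by at least 99% versus compound-free wells.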", "units": {"MBC": "µg/mL"}, "values": [
      {"molecule": "O=[N+]([O-])c1ccc(-n2cc(CSc3nc4ccccc4s3)nn2)cc1", "MBC": 32},
      {"molecule": "CC1(C)O[C@H]2OC(Cn3cc(CSc4nc5ccccc5s4)nn3)[C@@H]3OC(C)(C)O[C@@H]3[C@@H]2O1", "note": "(stereo partly drawn)", "MBC": 32},
      {"molecule": "O=[N+]([O-])c1cccc(-n2cc(CSc3nc4ccccc4s3)nn2)c1", "MBC": 64},
      {"molecule": "Clc1cccc(-n2cc(CSc3nc4ccccc4s3)nn2)c1", "MBC": "> 64"}
    ]},
    {"tested_on": "Mycobacterium tuberculosis", "experiment": "Antimycobacterial activity against Mycobacterium tuberculosis H37Rv after 2 to 3 weeks by broth microdilution assay", "format": "functional", "details": "not given", "how_it_was_run": "(§1)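 M. tuberculosis H37Rv in broth microdilution. Compounds were first screened at one fixed concentration in triplicate, and actives went on to MIC determination. Plates were incubated 2–3 weeks at 37 °C in a CO₂ incubator. MIC was read visually as the absence of growth turbidity.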", "units": {"MIC": "µg/mL"}, "values": [
      {"molecule": "Fc1ccc(-n2cc(CSc3nc4ccccc4s3)nn2)cc1", "MIC": "< 128"},
      {"molecule": "O=C(C(=O)N1CCOCC1)c1c[nH]c2ccccc12", "MIC": "< 128"},
      {"molecule": "O=[N+]([O-])c1ccc(-n2cc(CSc3nc4ccccc4s3)nn2)cc1", "MIC": 8},
      {"molecule": "NNC(=O)c1ccncc1", "note": "[ISONIAZID]", "MIC": 0.125},
      {"molecule": "O=C(CSc1nc2ccccc2s1)Nc1ccccn1", "MIC": 64},
      {"molecule": "CC1(C)O[C@H]2OC(Cn3cc(CSc4nc5ccccc5s4)nn3)[C@@H]3OC(C)(C)O[C@@H]3[C@@H]2O1", "note": "(stereo partly drawn)", "MIC": 8},
      {"molecule": "O=C(C(=O)N1CCCCC1)c1c[nH]c2ccccc12", "MIC": "< 128"},
      {"molecule": "Cc1ccccc1-n1cc(CSc2nc3ccccc3s2)nn1", "MIC": "< 128"},
      {"molecule": "CN1CCN(C(=O)C(=O)c2c[nH]c3ccccc23)CC1", "MIC": "< 128"},
      {"molecule": "CO[C@H]1/C=C/O[C@@]2(C)Oc3c(C)c(O)c4c(O)c(c(/C=N/N5CCN(C)CC5)c(O)c4c3C2=O)NC(=O)/C(C)=C\\C=C\\[C@H](C)[C@H](O)[C@@H](C)[C@@H](O)[C@@H](C)[C@H](OC(C)=O)[C@@H]1C", "note": "[RIFAMPIN]", "MIC": 0.06},
      {"molecule": "O=C(C(=O)N1CCCC1)c1c[nH]c2ccccc12", "MIC": "< 128"},
      {"molecule": "Clc1ccc(-n2cc(CSc3nc4ccccc4s3)nn2)cc1", "MIC": "< 128"},
      {"molecule": "O=C(CSc1nc2ccccc2s1)N1CCCC1", "MIC": "< 128"},
      {"molecule": "Brc1ccc(-n2cc(CSc3nc4ccccc4s3)nn2)cc1", "MIC": 16},
      {"molecule": "O=C(CSc1nc2ccccc2s1)NN1CCOCC1", "MIC": "< 128"},
      {"molecule": "O=C(CSc1nc2ccccc2s1)NNC(=O)c1ccncc1", "MIC": "< 128"},
      {"molecule": "O=C(CSc1nc2ccccc2s1)Nc1ccc(Br)cc1", "MIC": "< 128"},
      {"molecule": "c1cncc(-n2cc(CSc3nc4ccccc4s3)nn2)c1", "MIC": 16},
      {"molecule": "CC1(C)OCC(Cn2cc(CSc3nc4ccccc4s3)nn2)O1", "note": "(stereo not drawn)", "MIC": "< 128"},
      {"molecule": "O=C(NNC(=O)c1ccncc1)C(=O)c1c[nH]c2ccccc12", "MIC": 64},
      {"molecule": "O=C(CSc1nc2ccccc2s1)N1CCCCC1", "MIC": "< 128"},
      {"molecule": "O=C(CSc1nc2ccccc2s1)N1CCSCC1", "MIC": 64},
      {"molecule": "c1ccc(-n2cc(CSc3nc4ccccc4s3)nn2)cc1", "MIC": "< 128"},
      {"molecule": "O=[N+]([O-])c1cccc(-n2cc(CSc3nc4ccccc4s3)nn2)c1", "MIC": 8},
      {"molecule": "O=C(CSc1nc2ccccc2s1)N1CCOCC1", "MIC": "< 128"},
      {"molecule": "Clc1cccc(-n2cc(CSc3nc4ccccc4s3)nn2)c1", "MIC": 8},
      {"molecule": "O=C(CSc1nc2ccccc2s1)NCc1ccc(F)cc1", "MIC": "< 128"},
      {"molecule": "O=C(NN1CCOCC1)C(=O)c1c[nH]c2ccccc12", "MIC": "< 128"},
      {"molecule": "CCOc1ccc(-n2cc(CSc3nc4ccccc4s3)nn2)cc1", "MIC": "< 128"},
      {"molecule": "O=C(C(=O)N1CCSCC1)c1c[nH]c2ccccc12", "MIC": "< 128"},
      {"molecule": "CN1CCN(C(=O)CSc2nc3ccccc3s2)CC1", "MIC": "< 128"},
      {"molecule": "O=C(CSc1nc2ccccc2s1)Nc1ccc(F)cc1", "MIC": 64},
      {"molecule": "Clc1ccccc1-n1cc(CSc2nc3ccccc3s2)nn1", "MIC": 16}
    ]},
    {"tested_on": "Mycobacterium tuberculosis", "experiment": "Antimycobacterial activity against Mycobacterium tuberculosis", "format": "functional", "details": "not given", "how_it_was_run": "as §1", "units": {"MIC": "µg/mL"}, "values": [
      {"molecule": "CC1COC2(CCN(c3nc(=O)c4cc(C(F)(F)F)cc([N+](=O)[O-])c4s3)CC2)O1", "note": "(stereo not drawn)", "MIC": 0.001}
    ]}
  ]
}
